Measured values from ChEMBL document CHEMBL1240369, “Antiviral efficacy of the novel compound BIT225 against HIV-1 release from human macrophages” (Antimicrob Agents Chemother, 2010).
pEC50: −log10 of the molar value. Activity calls are given as the source filed them. No cut-off for these calls is given here.

Key:
[1] = tested on: Human immunodeficiency virus 1; assay: Inhibition of HIV1 Vpu ion channel activity
Summary of the method: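 Planar lipid bilayer of POPE:POPC (50:50) in n-decane, with 50 mM KCl in 10 mM MES […] in both chambers. Synthetic Vpu peptide (150 ng) was added to cis and trans sides with stirring. K+ current appeared at −100 mV and was recorded at −40 mV, filtered at 1 kHz. Mean currents were taken over 10–30 s before and after compound (40 μM).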

[2] = Inhibition of Vpu ion channel in HIV1 G-92NG003-G3 in human MDM assessed as inhibition of vrius release; parameters: species or system Human immunodeficiency virus 1
[3] = Inhibition of Vpu ion channel in HIV1 92UG029 in human MDM assessed as inhibition of vrius release; parameters: species or system Human immunodeficiency virus 1
[4] = Inhibition of Vpu ion channel in HIV1 98IN017 in human MDM assessed as inhibition of vrius release; parameters: species or system Human immunodeficiency virus 1
[5] = Selectivity index, ratio of TC50 for human MDM cells to EC50 for HIV1 Ba-L infected in human MDM cells; type: toxicity, cell-based; details: read-out: Selectivity Index
Summary of the method: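 Day-14 adherence-derived MDM from seronegative donors were infected with HIV-1Ba-L for 3 h, PBS-washed thrice, and cultured in DMEM10+ with compound (10 to 0 μM; DMSO vehicle). EC50 came from nonlinear regression of day-7 supernatant RT activity as % virus control (n = 6, triplicates). TC50 came from day-7 MTT (A560, % DMSO control), range extended to 1,000 μM (n = 3). SI = TC50/EC50.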

[6] = Selectivity index, ratio of TC50 for human MDM cells to EC50 for HIV1 G-92NG003-G3 infected in human MDM cells; type: toxicity, cell-based; details: read-out: Selectivity Index
[7] = Selectivity index, ratio of TC50 for human MDM cells to EC50 for HIV1 93BR029 infected in human MDM cells; type: toxicity, cell-based; details: read-out: Selectivity Index
Summary of the method: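 Monocytes were adherence-isolated from seronegative PBMC and differentiated in DMEM with 10% human AB serum. Cells were infected with the R5 subtype F primary isolate (PBMC-grown). Antiviral effect was taken versus DMSO-treated controls. Toxicity was measured in parallel by MTT. The index is mean TC50 divided by mean EC50, from in-house experiments, n = 3.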

[8] = Selectivity index, ratio of TC50 for human MDM cells to EC50 for HIV1 98IN017 infected in human MDM cells; type: toxicity, cell-based; details: read-out: Selectivity Index
[9] = Selectivity index, ratio of TC50 for human MDM cells to EC50 for HIV1 5705.72 infected in human MDM cells; type: toxicity, cell-based; details: read-out: Selectivity Index
[10] = Selectivity index, ratio of TC50 for human MDM cells to EC50 for HIV1 1064.52 infected in human MDM cells; type: toxicity, cell-based; details: read-out: Selectivity Index
[11] = Selectivity index, ratio of TC50 for human MDM cells to EC50 for HIV1 MDR3761 infected in human MDM cells; type: toxicity, cell-based; details: read-out: Selectivity Index
MDM [12] = assay: Inhibition of Vpu ion channel in 0.01 MOI HIV1 Ba-L infected in 10 days differentiated human MDM cells assessed as number of gag copy; type: cell-based; details: Human immunodeficiency virus 1
Summary of the method: (§1)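 MDM differentiated for 7, 10 or 14 days were infected with HIV-1 Ba-L across a range of MOIs, washed three times with PBS and cultured 7 days with 10 μM compound or equal-volume DMSO. On day 7 postinfection, supernatant RT activity was measured (and infectivity on TZM-bl cells). Cell lysates went to real-time PCR for LTR-gag DNA, normalised to albumin copies.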

MDM [13] = assay: Inhibition of Vpu ion channel in 0.01 MOI HIV1 Ba-L infected in 10 days differentiated human MDM cells assessed as viral inhibition by TZM-bl infectivity assay; type: cell-based; details: Human immunodeficiency virus 1; summary of the method: as §1
MDM [14] = assay: Inhibition of Vpu ion channel in 0.05 MOI HIV1 Ba-L chronically infected in 14 days differentiated human MDM cells assessed as viral inhibition measured after treatment at 11 th day postinfection; type: cell-based; details: Human immunodeficiency virus 1
MDM [15] = assay: Inhibition of Vpu ion channel in 0.05 MOI HIV1 Ba-L chronically infected in 7 days differentiated human MDM cells assessed as reverse transcriptase activity after 21 days; type: cell-based; details: Human immunodeficiency virus 1
Summary of the method: (§2)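 Chronic infection model: MDM were incubated with HIV-1 Ba-L for 3 h and left 7 days unwashed, then washed three times and given a single 10 μM dose (DMSO control). Supernatants were sampled routinely for RT activity. In the washout arm, compound was removed and cells kept drug-free for an additional 20 days.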

MDM [16] = assay: Inhibition of Vpu ion channel in 0.05 MOI HIV1 Ba-L chronically infected in 7-14 days differentiated human MDM cells assessed as viral inhibition at 10 uM after 7 days post treatment; type: cell-based; details: Human immunodeficiency virus 1; summary of the method: as §2
MDM [17] = assay: Inhibition of Vpu ion channel in 0.05 MOI HIV1 Ba-L chronically infected in 7-14 days differentiated human MDM cells assessed as viral inhibition at 10 uM after 7 days post treatment measured after 20 days drug washout period; type: cell-based; details: Human immunodeficiency virus 1; summary of the method: as §2
[18] = tested on: Human immunodeficiency virus 2; assay: Antiviral activity against 0.05 MOI HIV2 noncytopathic strain chronically infected in 7-14 days differentiated human MDM cells assessed as viral inhibition measured after 7 days; type: functional
Summary of the method: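 Day 14 MDM from three seronegative donors were infected at MOI 0.05 for 7 days, then washed free of extracellular virus. Cultures then ran a further 7 days with or without 10 μM BIT225, from day 21. Day 28 supernatants were assayed by RT activity ELISA. Percent inhibition was taken versus untreated controls, as mean of three donors.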

[19] = tested on: Human immunodeficiency virus 1; assay: Antiviral activity against HIV1 Ba-L in human MDM assessed as inhibition integration of virus to host cell genome at 100 nM; type: functional, organism-based
[20] = tested on: Human immunodeficiency virus 1; assay: Antiviral activity against HIV1 Ba-L […] assessed as inhibition integration of virus to host cell genome at 10 uM; type: functional; parameters: scale not given: the % may be the effect or the level left
Summary of the method: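 Run in TZM-bl indicator cells (HIV-1 integration activates luciferase), not MDM, infected with HIV-1Ba-L in the presence of BIT225 across 0.3125 to 10 μM. Lysates were given luciferin and light was read on an illuminometer. Percent inhibition of integration was taken relative to DMSO-treated control. Data are from three separate experiments.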

[21] = molecular target: Protease (Human immunodeficiency virus 1) (UniProt Q9YQ12); assay: Inhibition of HIV1 protease assessed as substrate cleavage by cell free assay
Protease (Human immunodeficiency virus 1), sequence (Q9YQ12 as listed by the source): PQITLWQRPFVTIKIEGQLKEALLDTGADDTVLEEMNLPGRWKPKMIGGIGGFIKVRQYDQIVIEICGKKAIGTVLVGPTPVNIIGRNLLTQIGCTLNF
Summary of the method: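 Cell-free fluorometric protease assay: compound (1–100 μM) was premixed with 2 μM quenched HIV-1 protease substrate 1. Background fluorescence (ex 340/em 490 nm) was read every 5 s for 5 min. HIV-1 protease was then added at 1.5% and cleavage followed for a further 5 min. LPV and EFV served as controls.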

PM1 = assay: Inhibition of Vpu ion channel in 0.05 MOI HIV1 NL4-3 infected in PM1 cells assessed as viral inhibition measured after 7 days by […]; details: Human immunodeficiency virus 1
MT2 = assay: Inhibition of Vpu ion channel in 0.05 MOI HIV1 NL4-3 infected in MT2 cells assessed as viral inhibition measured at 10 uM after 7 days by […]; details: Human immunodeficiency virus 1

SMILES: Cn1cc(-c2cccc3cc(C(=O)NC(=N)N)ccc23)cn1
- Activity [1]: 40 µM
- pEC50 [2]: 5.80
- pEC50 [3]: 4.84
- pEC50 [4]: 4.37
- selectivity ratio [5]: 126
- selectivity ratio [6]: 131
- selectivity ratio [7]: 111
- selectivity ratio [8]: 4.8
- selectivity ratio [9]: 39.3
- selectivity ratio [10]: 61.9
- selectivity ratio [11]: 39.3
- Activity (MDM [12]): 1380
- inhibition (MDM [13]): 90.4%
- inhibition (MDM [14]): 86.3%
- Activity (MDM [15]): < 2 U/ml
- Activity (MDM [16]): Active
- Activity (MDM [17]): inactive
- inhibition (INH) [18]: 13.4%
- Activity [19]: Active
- Activity [20]: 6%
- Activity [21]: inactive
- inhibition (PM1): 93.1%
- inhibition (MT2): 24%
